ChEMBL document CHEMBL4431364, “Discovery and synthetic optimization of a novel scaffold for hydrophobic tunnel-targeted autotaxin inhibition” (Bioorg Med Chem, 2016)
Calls of active or inactive are those of the source. No cut-off for these calls is given here.

Experiments:
[1] = biological target: T1, Lysophosphatidic acid receptor 3 (Homo sapiens) (UniProt Q9UBY5); assay: Antagonist activity at LPA receptor 3 (unknown origin) assessed as inhibition of LPA induced calcium mobilization at 0.01 to 10 uM after 30 mins by fluorescence analysis; type: functional
T1 sequence (whole entry): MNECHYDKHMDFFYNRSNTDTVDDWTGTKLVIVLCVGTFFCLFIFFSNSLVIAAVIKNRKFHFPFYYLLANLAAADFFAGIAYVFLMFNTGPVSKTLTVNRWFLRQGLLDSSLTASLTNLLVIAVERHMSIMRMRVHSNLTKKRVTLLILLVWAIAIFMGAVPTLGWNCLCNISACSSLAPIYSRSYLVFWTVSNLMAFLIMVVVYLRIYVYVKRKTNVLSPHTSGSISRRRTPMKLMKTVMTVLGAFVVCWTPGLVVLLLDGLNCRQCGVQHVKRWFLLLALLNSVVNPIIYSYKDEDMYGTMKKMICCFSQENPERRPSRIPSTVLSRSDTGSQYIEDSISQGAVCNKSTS

Autotaxin [2] = biological target: T2, Autotaxin (Homo sapiens, UniProt Q13822); assay: Inhibition of C-terminal FLAG tagged human recombinant ATX expressed in insect sf9 cells using FS-3 as substrate measured every 2 mins for 60 mins by FRET assay
How it was run: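 Dose response over 0.03 to 30 μM compound, 10 nM human FLAG-fusion ATX, 1 μM FS-3 in pH 8.0 Tris/BSA assay buffer. Fluorescence at 485/520 nm every 2 min for 60 min at 37 °C, normalized to no-ATX and no-compound controls. IC50 by non-linear regression. Triplicate.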

Autotaxin [3] = biological target: T2, Autotaxin; assay: Inhibition of C-terminal FLAG tagged human recombinant ATX expressed in insect sf9 cells using pNP-TMP as substrate measured every 2 mins for 60 mins by absorbance
How it was run: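 Dose response 0.03 to 30 μM compound against 10 nM human FLAG-fusion ATX with 1 mM pNP-TMP in pH 8.0 Tris/BSA buffer. A405 every 2 min for 60 min at 37 °C, normalized to no-enzyme and uninhibited controls. IC50 by non-linear regression. Triplicate.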

[4] = biological target: Lysophosphatidic acid receptor 4 (Homo sapiens) (UniProt Q99677); assay: Antagonist activity at LPA receptor 4 (unknown origin) assessed as inhibition of LPA induced calcium mobilization at 0.01 to 10 uM after 30 mins by fluorescence analysis; type: functional
Sequence of Lysophosphatidic acid receptor 4 (Homo sapiens) (Q99677 whole entry): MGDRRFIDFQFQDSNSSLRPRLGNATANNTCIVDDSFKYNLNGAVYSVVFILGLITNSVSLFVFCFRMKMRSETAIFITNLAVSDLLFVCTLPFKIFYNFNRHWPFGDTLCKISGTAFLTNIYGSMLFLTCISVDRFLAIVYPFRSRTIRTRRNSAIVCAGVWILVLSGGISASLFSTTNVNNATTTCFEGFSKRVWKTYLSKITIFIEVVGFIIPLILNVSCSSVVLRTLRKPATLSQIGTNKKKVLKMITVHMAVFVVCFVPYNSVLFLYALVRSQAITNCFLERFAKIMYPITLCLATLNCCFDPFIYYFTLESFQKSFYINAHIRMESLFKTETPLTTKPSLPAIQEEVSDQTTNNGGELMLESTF

[5] = biological target: T3, Ectonucleotide pyrophosphatase/phosphodiesterase family member 7 (Homo sapiens) (UniProt Q6UWV6); assay: Inhibition of C-terminal FLAG tagged human recombinant NPP7 expressed in insect sf9 cells assessed as remaining enzyme activity response at 10 uM using pNPPC as substrate measured every 2 mins for 1 hr by […]
T3 sequence (whole entry): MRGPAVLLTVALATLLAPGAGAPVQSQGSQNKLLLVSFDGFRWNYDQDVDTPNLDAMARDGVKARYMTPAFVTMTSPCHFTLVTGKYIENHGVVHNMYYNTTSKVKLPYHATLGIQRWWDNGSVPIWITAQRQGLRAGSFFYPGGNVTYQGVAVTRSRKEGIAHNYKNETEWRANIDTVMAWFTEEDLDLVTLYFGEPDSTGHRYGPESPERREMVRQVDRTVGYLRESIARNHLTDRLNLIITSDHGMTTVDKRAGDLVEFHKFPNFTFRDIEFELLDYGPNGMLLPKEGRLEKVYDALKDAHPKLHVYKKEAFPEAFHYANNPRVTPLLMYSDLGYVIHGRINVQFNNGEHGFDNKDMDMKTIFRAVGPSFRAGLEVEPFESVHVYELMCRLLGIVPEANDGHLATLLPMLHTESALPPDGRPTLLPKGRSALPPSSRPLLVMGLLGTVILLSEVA
How it was run: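 Human FLAG-fusion NPP7 (10 nM final) with 10 μM compound and 10 μM pNPPC in 50 mM Tris-HCl, 150 mM NaCl, 10 mM taurocholate, pH 8. Absorbance at 405 nm, 37 °C, every 2 min for an hour. Background subtracted. Mean percent of enzyme-only response (no-enzyme = 0%). Triplicate.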

[6] = biological target: T1, Lysophosphatidic acid receptor 3 (Homo sapiens); assay: Agonist activity at LPA receptor 3 (unknown origin) assessed as calcium mobilization after 30 mins by fluorescence analysis; type: functional
[7] = biological target: Lysophosphatidic acid receptor 5 (Homo sapiens) (UniProt Q9H1C0); assay: Agonist activity at LPA receptor 5 (unknown origin) assessed as calcium mobilization after 30 mins by fluorescence analysis; type: functional
Sequence of Lysophosphatidic acid receptor 5 (Homo sapiens) (Q9H1C0 whole entry): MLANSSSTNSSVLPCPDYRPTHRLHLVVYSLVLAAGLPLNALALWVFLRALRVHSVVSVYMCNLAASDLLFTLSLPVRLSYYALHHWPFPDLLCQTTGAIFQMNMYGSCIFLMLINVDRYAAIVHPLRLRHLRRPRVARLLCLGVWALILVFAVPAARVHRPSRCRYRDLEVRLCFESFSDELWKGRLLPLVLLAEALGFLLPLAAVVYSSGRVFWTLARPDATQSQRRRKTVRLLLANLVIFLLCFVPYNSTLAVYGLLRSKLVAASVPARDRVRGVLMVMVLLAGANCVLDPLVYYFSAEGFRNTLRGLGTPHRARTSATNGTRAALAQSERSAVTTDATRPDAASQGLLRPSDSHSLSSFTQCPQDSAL

[8] = biological target: Lysophosphatidic acid receptor 1 (Homo sapiens) (UniProt Q92633); assay: Agonist activity at LPA receptor 1 (unknown origin) assessed as calcium mobilization after 30 mins by fluorescence analysis; type: functional
Sequence of Lysophosphatidic acid receptor 1 (Homo sapiens) (Q92633 whole entry): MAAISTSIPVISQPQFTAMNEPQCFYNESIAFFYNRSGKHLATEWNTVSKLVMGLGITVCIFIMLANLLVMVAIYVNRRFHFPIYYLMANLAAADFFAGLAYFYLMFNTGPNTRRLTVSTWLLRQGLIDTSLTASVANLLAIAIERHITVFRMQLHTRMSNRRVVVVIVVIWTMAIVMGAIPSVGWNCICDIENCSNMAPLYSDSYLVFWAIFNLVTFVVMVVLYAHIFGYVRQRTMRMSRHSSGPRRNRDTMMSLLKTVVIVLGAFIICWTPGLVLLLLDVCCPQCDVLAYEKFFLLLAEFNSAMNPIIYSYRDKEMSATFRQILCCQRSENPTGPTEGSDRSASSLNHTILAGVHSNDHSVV

[9] = biological target: Lysophosphatidic acid receptor 5 (Homo sapiens) (UniProt Q9H1C0); assay: Antagonist activity at LPA receptor 5 (unknown origin) assessed as inhibition of LPA induced calcium mobilization at 0.01 to 10 uM after 30 mins by fluorescence analysis; type: functional
Autotaxin [10] = biological target: T2, Autotaxin; assay: Potency index, ratio of IC50 for GRI392104 to IC50 for test compound for inhibition of C-terminal FLAG tagged human recombinant ATX expressed in insect sf9 cells using FS-3 as substrate measured every 2 mins for 60 mins by FRET assay
[11] = biological target: Lysophosphatidic acid receptor 2 (Mus musculus) (UniProt Q9JL06); assay: Antagonist activity at LPA receptor 2 in double knockout MEF assessed as inhibition of LPA induced calcium mobilization at 0.01 to 10 uM after 30 mins by fluorescence analysis; type: functional, cell-based
Sequence of Lysophosphatidic acid receptor 2 (Mus musculus) (Q9JL06 whole entry): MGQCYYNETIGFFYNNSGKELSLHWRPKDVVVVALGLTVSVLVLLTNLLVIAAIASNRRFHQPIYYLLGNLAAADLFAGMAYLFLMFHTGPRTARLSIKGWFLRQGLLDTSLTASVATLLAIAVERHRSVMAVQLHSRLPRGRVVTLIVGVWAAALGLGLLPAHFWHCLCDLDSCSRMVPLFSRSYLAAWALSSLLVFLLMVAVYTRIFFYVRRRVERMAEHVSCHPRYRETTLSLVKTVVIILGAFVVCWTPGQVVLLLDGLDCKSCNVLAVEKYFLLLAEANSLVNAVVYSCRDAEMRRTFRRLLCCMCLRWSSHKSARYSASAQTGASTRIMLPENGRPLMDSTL

Autotaxin [12] = biological target: T2, Autotaxin; assay: Inhibition of C-terminal FLAG tagged human recombinant ATX expressed in insect sf9 cells at 10 uM using FS-3 as substrate measured every 2 mins for 60 mins by FRET assay
How it was run: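 10 μM compound with 10 nM human FLAG-fusion ATX in pH 8.0 Tris buffer (30 μM BSA, 1 mM CaCl2, 1 mM MgCl2, 5 mM KCl, 140 mM NaCl) and 1 μM FS-3. Fluorescence at ex 485/em 520 nm read every 2 min for 60 min at 37 °C. Normalized to no-ATX (0%) and ATX without compound (100%). Triplicate.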

[13] = biological target: Lysophosphatidic acid receptor 2 (Mus musculus) (UniProt Q9JL06); assay: Potentiation of LPA induced activity at LPA receptor 2 in double knockout MEF assessed as calcium mobilization at 0.01 to 10 uM after 30 mins in presence of BSA by Fura-2AM based fluorescence analysis; type: functional, cell-based
Autotaxin [14] = biological target: T2, Autotaxin; assay: Inhibition of C-terminal FLAG tagged human recombinant ATX expressed in insect sf9 cells at 10 uM using pNP-TMP as substrate measured every 2 mins for 60 mins by absorbance
[15] = biological target: Lysophosphatidic acid receptor 2 (Mus musculus) (UniProt Q9JL06); assay: Agonist activity at LPA receptor 2 in double knockout MEF assessed as calcium mobilization after 30 mins by fluorescence analysis; type: functional, cell-based
[16] = biological target: Lysophosphatidic acid receptor 1 (Homo sapiens) (UniProt Q92633); assay: Antagonist activity at LPA receptor 1 (unknown origin) assessed as inhibition of LPA induced calcium mobilization at 0.01 to 10 uM after 30 mins by fluorescence analysis; type: functional
[17] = biological target: Lysophosphatidic acid receptor 4 (Homo sapiens) (UniProt Q99677); assay: Agonist activity at LPA receptor 4 (unknown origin) assessed as calcium mobilization after 30 mins by fluorescence analysis; type: functional
[18] = biological target: T4, Glycerophosphocholine cholinephosphodiesterase ENPP6 (Homo sapiens) (UniProt Q6UWR7); assay: Inhibition of C-terminal FLAG tagged human recombinant NPP6 expressed in insect sf9 cells assessed as remaining enzyme activity response at 10 uM using pNPPC as substrate measured every 2 mins for 1 hr by […]
T4 sequence (whole entry): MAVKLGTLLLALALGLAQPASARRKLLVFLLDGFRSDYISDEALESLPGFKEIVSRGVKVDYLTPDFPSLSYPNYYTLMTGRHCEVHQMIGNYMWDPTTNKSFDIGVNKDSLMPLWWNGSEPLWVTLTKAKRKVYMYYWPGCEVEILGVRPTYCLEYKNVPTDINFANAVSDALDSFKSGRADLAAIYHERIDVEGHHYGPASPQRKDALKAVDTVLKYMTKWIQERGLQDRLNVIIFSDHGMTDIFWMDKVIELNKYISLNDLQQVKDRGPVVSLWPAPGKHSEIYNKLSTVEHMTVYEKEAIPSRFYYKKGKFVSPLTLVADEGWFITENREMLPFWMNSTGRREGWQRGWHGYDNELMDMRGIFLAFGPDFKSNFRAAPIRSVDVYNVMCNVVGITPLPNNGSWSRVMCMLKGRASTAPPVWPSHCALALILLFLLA
How it was run: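 Final 10 nM human FLAG-fusion NPP6, 10 μM compound, 10 μM pNPPC in 500 mM NaCl, 100 mM Tris-HCl, 0.05% Triton X-100, pH 9. A405 at 37 °C every 2 min for 1 h. Background absorbance subtracted. Mean percent response relative to enzyme-only control (no-enzyme = 0%). Triplicate.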

Compound: O=C(COc1cc(Cl)cc(Cl)c1)N1CCN(c2cccc([N+](=O)[O-])c2)CC1
- inhibition [1]: inactive
- IC50 (Autotaxin [2]): 0.67 µM
- IC50 (Autotaxin [3]): 8.9 µM
- inhibition [4]: inactive
- Activity [5]: 102%
- Activity [6]: inactive
- Activity [7]: inactive
- Activity [8]: inactive
- inhibition [9]: inactive
- Ratio IC50 (Autotaxin [10]): 6
- inhibition [11]: inactive
- inhibition (Autotaxin [12]): 84.3%
- Activity [13]: Active
- inhibition (Autotaxin [14]): 52.1%
- Activity [15]: inactive
- inhibition [16]: inactive
- Activity [17]: inactive
- Activity [18]: 89.8%
